Results reported in ChEMBL document CHEMBL2311525, “Design, synthesis, and pharmacological properties of new heteroarylpyridine/heteroarylpyrimidine derivatives as CB(2) cannabinoid receptor partial agonists” (J Med Chem, 2013).

Tests used:
[1] = species on record: Homo sapiens; assay: Selectivity index, ratio of Ki for human recombinant CB1 receptor to Ki for human recombinant CB2 receptor
[2] = target: Cannabinoid receptor 1 (Homo sapiens, UniProt P21554); assay: Displacement of [3H]CP-55,940 from human recombinant CB1 receptor expressed in CHO cell membranes after 90 mins by scintillation counting analysis
[3] = target: T1, Cannabinoid receptor 2 (Homo sapiens, UniProt P34972); assay: Agonist activity at human CB2 receptor expressed in CHO cells assessed as forskolin-stimulated [3H]cyclic-AMP accumulation by scintillation counting analysis relative to WIN 55,212-2; type: functional, cell-based
Method in brief: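 CHO cells stably expressing human CB2, 1 × 10^6 cells/assay, in buffered saline (10 mM MgCl2, 5 mM glucose, 5 mM HEPES, pH 7.4, 37 °C) with 0.5 mM Ro 20-1724. Preincubated 10 min at 37 °C, then tested with 1 μM forskolin. Stopped with cold 6% TCA and ether-extracted. cAMP read by [3H]cAMP competition binding to beef adrenal binding protein with charcoal separation.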

[4] = target: Cannabinoid receptor 1 (Rattus norvegicus, UniProt P20272); assay: Displacement of [3H]CP-55,940 from Sprague-Dawley rat brain CB1 receptor by scintillation counting analysis
Method in brief: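 Male Sprague-Dawley rat brain membranes, prepared by spinning at 2000g and then 40000g, in 50 mM Tris-HCl with 1 mM EDTA, 3 mM MgCl2 and 0.5% fatty-acid-free BSA, pH 7.4. Incubated with 1.0 nM [3H]CP-55,940, 40 μg protein/100 μL and test compound at 1 nM–10 μM. Filtered on GF/C. Ki by Cheng–Prusoff, n = 4.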

[5] = target: T1, Cannabinoid receptor 2; assay: Agonist activity at human CB2 receptor expressed in CHO cells assessed as forskolin-stimulated [3H]cyclic-AMP accumulation by scintillation counting analysis; type: functional, cell-based
[6] = target: T1, Cannabinoid receptor 2; assay: Displacement of [3H]CP-55,940 from human recombinant CB2 receptor expressed in CHO cell membranes after 60 mins by scintillation counting analysis
[7] = target: T2, Cannabinoid receptor 2 (Rattus norvegicus, UniProt Q9QZN9); assay: Displacement of [3H]CP-55,940 from Sprague-Dawley rat spleen CB2 receptor by scintillation counting analysis
T2 sequence (Q9QZN9 whole entry): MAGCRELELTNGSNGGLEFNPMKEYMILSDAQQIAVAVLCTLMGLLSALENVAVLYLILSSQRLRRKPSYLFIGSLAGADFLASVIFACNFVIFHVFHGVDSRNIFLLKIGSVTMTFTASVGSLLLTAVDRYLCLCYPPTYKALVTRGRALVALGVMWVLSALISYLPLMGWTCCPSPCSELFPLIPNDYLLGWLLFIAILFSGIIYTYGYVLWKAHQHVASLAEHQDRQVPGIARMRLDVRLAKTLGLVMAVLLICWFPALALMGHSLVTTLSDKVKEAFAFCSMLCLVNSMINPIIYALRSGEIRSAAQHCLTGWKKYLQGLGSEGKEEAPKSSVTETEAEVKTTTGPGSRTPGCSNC
Method in brief: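 Male Sprague-Dawley rat spleen membranes, prepared by spinning at 2000g and then 40000g, in 50 mM Tris-HCl with 1 mM EDTA, 3 mM MgCl2 and 0.5% fatty-acid-free BSA, pH 7.4. Filtered on GF/C.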

Cannabinoid receptor 1 (Rattus norvegicus, UniProt P20272), sequence (P20272 whole entry): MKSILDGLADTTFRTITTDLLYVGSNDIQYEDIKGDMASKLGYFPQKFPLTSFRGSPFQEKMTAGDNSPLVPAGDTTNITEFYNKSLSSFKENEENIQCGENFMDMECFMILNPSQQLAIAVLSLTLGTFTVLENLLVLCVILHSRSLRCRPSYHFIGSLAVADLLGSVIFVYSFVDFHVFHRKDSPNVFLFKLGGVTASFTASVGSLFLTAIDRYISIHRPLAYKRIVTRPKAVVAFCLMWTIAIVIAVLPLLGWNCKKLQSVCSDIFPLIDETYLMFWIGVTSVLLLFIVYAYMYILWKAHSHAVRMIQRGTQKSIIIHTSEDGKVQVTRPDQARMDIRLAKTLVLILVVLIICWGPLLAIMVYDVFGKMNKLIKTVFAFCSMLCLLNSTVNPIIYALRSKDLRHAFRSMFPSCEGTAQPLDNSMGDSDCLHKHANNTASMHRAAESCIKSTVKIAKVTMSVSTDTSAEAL
Cannabinoid receptor 1 (Homo sapiens, UniProt P21554), sequence (P21554 whole entry): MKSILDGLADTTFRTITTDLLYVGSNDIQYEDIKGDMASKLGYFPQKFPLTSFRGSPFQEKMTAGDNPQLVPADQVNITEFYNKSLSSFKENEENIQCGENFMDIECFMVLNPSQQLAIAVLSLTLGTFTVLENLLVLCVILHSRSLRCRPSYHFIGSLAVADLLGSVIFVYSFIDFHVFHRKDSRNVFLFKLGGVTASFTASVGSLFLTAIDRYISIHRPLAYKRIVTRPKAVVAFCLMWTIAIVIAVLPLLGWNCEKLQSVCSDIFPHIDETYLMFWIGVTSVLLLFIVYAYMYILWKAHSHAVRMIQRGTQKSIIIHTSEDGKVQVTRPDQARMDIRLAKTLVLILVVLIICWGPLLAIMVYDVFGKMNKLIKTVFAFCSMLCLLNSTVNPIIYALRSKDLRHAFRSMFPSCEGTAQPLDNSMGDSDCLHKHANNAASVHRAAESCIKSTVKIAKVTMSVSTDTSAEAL
T1 sequence (P34972 whole entry): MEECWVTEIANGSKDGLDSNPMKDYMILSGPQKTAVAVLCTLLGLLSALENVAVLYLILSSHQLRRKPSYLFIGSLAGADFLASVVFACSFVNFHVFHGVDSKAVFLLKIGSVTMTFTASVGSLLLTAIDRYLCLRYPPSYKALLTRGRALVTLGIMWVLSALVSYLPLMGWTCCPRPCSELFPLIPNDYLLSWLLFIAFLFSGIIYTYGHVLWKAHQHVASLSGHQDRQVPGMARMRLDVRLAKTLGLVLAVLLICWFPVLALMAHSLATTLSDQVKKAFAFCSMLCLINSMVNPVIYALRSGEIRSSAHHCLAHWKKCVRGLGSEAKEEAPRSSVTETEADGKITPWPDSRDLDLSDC

CCCCCn1cc(C(=O)NC2CCCCCC2)c(=O)c2c(C)noc21
Ratio Ki [1]: 7.8
Ki [2]: 145 nM
Emax [3]: 99%
Ki [4]: 184 nM
EC50 [5]: 35 nM
Ki [6]: 18.5 nM
Ki [7]: 50 nM

CCCCCn1cc(C(=O)NC2CCCCCC2)c(=O)c2c(C)nn(C)c21
Ratio Ki [1]: 23
Ki [2]: 252 nM
Emax [3]: 65%
Ki [4]: 1620 nM
EC50 [5]: 51 nM
Ki [6]: 11.2 nM
Ki [7]: 35 nM

CCCn1cc(C(=O)NC2CCCCC2)c(=O)c2c(C)nn(C)c21
Ratio Ki [1]: 1.8
Ki [2]: 758 nM
Ki [4]: 832 nM
Ki [6]: 412 nM
Ki [7]: 593 nM

CCCCCn1cc(C(=O)NC2CCCCCC2)c(=O)c2cnn(C)c21
Ratio Ki [1]: 44
Ki [2]: 4550 nM
Emax [3]: 56%
Ki [4]: 5200 nM
EC50 [5]: 404 nM
Ki [6]: 103 nM
Ki [7]: 130 nM

CCCCCn1cc(C(=O)NC23CC4CC(CC(C4)C2)C3)c(=O)c2c(C)c(C)sc21
Ratio Ki [1]: 15.9
Ki [2]: 43 nM
Emax [3]: -178%
Ki [4]: 52 nM
EC50 [5]: 34 nM
Ki [6]: 3.27 nM
Ki [7]: 4.26 nM

CCCCCn1cc(C(=O)N[C@H]2CC[C@H](C)CC2)c(=O)c2c(C)nn(C)c21
Ratio Ki [1]: 401
Ki [2]: 4570 nM
Emax [3]: 14%
Ki [4]: 4800 nM
EC50 [5]: 58 nM
Ki [6]: 11.4 nM
Ki [7]: 13.3 nM

CCCCCn1cc(C(=O)NC2CCCCCC2)c(=O)c2c(C)csc21
Ratio Ki [1]: 7.5
Ki [2]: 52 nM
Emax [3]: -95%
Ki [4]: 67 nM
EC50 [5]: 65 nM
Ki [6]: 6.95 nM
Ki [7]: 8.23 nM

CCCCCCn1cc(C(=O)NC2CCCCC2)c(=O)c2c(C)nn(C)c21
Ratio Ki [1]: 12
Ki [2]: 3870 nM
Emax [3]: 27%
Ki [4]: 3220 nM
EC50 [5]: 1200 nM
Ki [6]: 325 nM
Ki [7]: 480 nM

CCCCn1cc(C(=O)NC2CCCCC2)c(=O)c2c(C)nn(C)c21
Ratio Ki [1]: 9.1
Ki [2]: 1260 nM
Emax [3]: 38%
Ki [4]: 1530 nM
EC50 [5]: 1890 nM
Ki [6]: 138 nM
Ki [7]: 145 nM

CCCCCn1cc(C(=O)NC2CCCCC2)c(=O)c2cnn(C)c21
Ratio Ki [1]: 22
Ki [2]: 5150 nM
Emax [3]: 48%
Ki [4]: 5650 nM
EC50 [5]: 872 nM
Ki [6]: 237 nM
Ki [7]: 250 nM

CCCCCn1cc(C(=O)NC2CCCCC2)c(=O)c2c(C)nn(C)c21
Ratio Ki [1]: 5.9
Ki [2]: 500 nM
Emax [3]: 52%
Ki [4]: 1420 nM
EC50 [5]: 323 nM
Ki [6]: 85 nM
Ki [7]: 100 nM

CCCCCn1cc(C(=O)NC2CCCCC2)c(=O)c2c(C)noc21
Ratio Ki [1]: 17.7
Ki [2]: 155 nM
Emax [3]: 98%
Ki [4]: 187 nM
EC50 [5]: 14.3 nM
Ki [6]: 8.74 nM
Ki [7]: 38 nM

CCCCCn1cc(C(=O)NC23CC4CC(CC(C4)C2)C3)c(=O)n2nc(-c3ccccc3)nc12
Ratio Ki [1]: 146
Ki [2]: 523 nM
Ki [4]: 560 nM
Ki [6]: 3.58 nM
Ki [7]: 4.83 nM

CCCCCn1cc(C(=O)Nc2ccccc2)c(=O)c2c(C)nn(C)c21
Ratio Ki [1]: 1.7
Ki [2]: 865 nM
Emax [3]: 38%
Ki [4]: 1020 nM
EC50 [5]: 2160 nM
Ki [6]: 524 nM
Ki [7]: 740 nM

CCCCCn1cc(C(=O)N[C@H]2CC[C@@H](C)CC2)c(=O)c2c(C)nn(C)c21
Ratio Ki [1]: 68
Ki [2]: 723 nM
Emax [3]: 16%
Ki [4]: 750 nM
EC50 [5]: 52 nM
Ki [6]: 10.6 nM
Ki [7]: 11.8 nM

CCCCCn1cc(C(=O)NC23CC4CC(CC(C4)C2)C3)c(=O)c2c(CC)nn(C)c21
Ratio Ki [1]: 12
Ki [2]: 440 nM
Emax [3]: 51%
Ki [4]: 2670 nM
EC50 [5]: 162 nM
Ki [6]: 37 nM
Ki [7]: 97 nM

CCCCCn1cc(C(=O)NC23CC4CC(CC(C4)C2)C3)c(=O)c2c(C)noc21
Ratio Ki [1]: 69.9
Ki [2]: 1470 nM
Emax [3]: 97%
Ki [4]: 1490 nM
EC50 [5]: 83 nM
Ki [6]: 21 nM
Ki [7]: 26 nM

CCCCCn1cc(C(=O)NC(C)CCC(C)C)c(=O)c2c(C)nn(C)c21 (stereo unspecified)
Ratio Ki [1]: 8.5
Ki [2]: 1800 nM
Emax [3]: 46%
Ki [4]: 2260 nM
EC50 [5]: 827 nM
Ki [6]: 212 nM
Ki [7]: 262 nM

CCCCCn1cc(C(=O)NC2CCCCC2)c(=O)c2c(CC)nn(C)c21
Ratio Ki [1]: 2
Ki [2]: 957 nM
Emax [3]: 32%
Ki [4]: 1120 nM
EC50 [5]: 2350 nM
Ki [6]: 469 nM
Ki [7]: 516 nM

CCCCCn1cc(C(=O)NC23CC4CC(CC(C4)C2)C3)c(=O)c2c(C)csc21
Ratio Ki [1]: 12.5
Ki [2]: 13.7 nM
Emax [3]: -167%
Ki [4]: 16.5 nM
EC50 [5]: 31 nM
Ki [6]: 1.12 nM
Ki [7]: 1.25 nM

CCCCCn1cc(C(=O)NC23CC4CC(CC(C4)C2)C3)c(=O)n2ncnc12
Ratio Ki [1]: 35.6
Ki [2]: 712 nM
Emax [3]: 60%
Ki [4]: 850 nM
EC50 [5]: 87 nM
Ki [6]: 20 nM
Ki [7]: 21 nM

CCCCCn1cc(C(=O)NCC2CCCCC2)c(=O)c2c(C)nn(C)c21
Ratio Ki [1]: 3
Ki [2]: 1120 nM
Emax [3]: 41%
Ki [4]: 1040 nM
EC50 [5]: 1560 nM
Ki [6]: 372 nM
Ki [7]: 508 nM

CCCCCn1cc(C(=O)NC23CC4CC(CC(C4)C2)C3)c(=O)c2c(C)nn(C)c21
Ratio Ki [1]: 84
Ki [2]: 800 nM
Emax [3]: 68%
Ki [4]: 832 nM
EC50 [5]: 49 nM
Ki [6]: 9.51 nM
Ki [7]: 11.4 nM

CCCCCn1cc(C(=O)NC23CC4CC(CC(C4)C2)C3)c(=O)c2cnn(C)c21
Ratio Ki [1]: 432
Ki [2]: 4750 nM
Emax [3]: 67%
Ki [4]: 5340 nM
EC50 [5]: 41 nM
Ki [6]: 11.6 nM
Ki [7]: 13.3 nM

Cc1nn(C)c2c1c(=O)c(C(=O)NC1CCCCC1)cn2Cc1ccccc1
Ratio Ki [1]: 4.4
Ki [2]: 4250 nM
Emax [3]: 36%
Ki [4]: 4560 nM
EC50 [5]: 3820 nM
Ki [6]: 956 nM
Ki [7]: 1100 nM
